Calls of active or inactive are those of the source. The rule behind the calls is not given here.
Tests used:
J774 = assay: Cytotoxicity against mouse J774 cells at 100 uM relative to 5-((hydroxyimino)methyl)-2,2-dimethyl-2H-benzo[d]imidazole 1,3-dioxide; assay type: cell-based; settings: j774, 100 µM
Trypanosoma cruzi [1] = assay: Antitrypanosomal activity against Trypanosoma cruzi Colombiana assessed as parasitic cytotoxicity at 25 uM after 5 days by MTT assay; assay type: functional
How it was run: (§1)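 Single 25 μM dose for 5 days on exponential-phase epimastigotes in BHI-Tryptose + 5% FBS, 24-well plates; MTT 0.4 mg/mL, 3 h at 37 °C after PBS wash, formazan in DMSO, OD595. PCyt = [[…] (ODd − ODdm)/(ODc − ODcm)] × 100 with medium-only blanks, compound-in-medium blanks and growth controls; three independent experiments.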

[2] = Selective index, ratio of ID50 for mouse J774 cells to ID50 for Leishmania braziliensis LTB300
[3] = Selective index, ratio of ID50 for mouse J774 cells to ID50 for Trypanosoma cruzi Tulahuen 2
Trypanosoma cruzi [4] = assay: Antitrypanosomal activity against Trypanosoma cruzi Tulahuen 2 epimastigotes assessed as inhibition of parasite growth after 5 days; assay type: functional; settings: for IC50: Trypanosoma cruzi, Tulahuen 2, 120 h, read-out: ID50 (the source's name)
How it was run: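 Stationary-phase (10-day) Tulahuen 2 epimastigotes inoculated at 1×10^6 cells/mL in BHI-Tryptose + 5% FBS, 28 °C, drug added from DMSO stock (final DMSO ≤0.4%; control 0.4% DMSO). Growth followed as A600; inhibition from day-5 vs day-0 absorbance relative to control. ID50 = concentration reducing absorbance ratio to 50%; three independent experiments.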

[5] = Cytotoxicity against mouse J774 cells; assay type: cell-based; settings: read-out: ID50 (the source's name)
Leishmania braziliensis [6] = assay: Antiparasitic activity against Leishmania braziliensis MHOM/BR/00/LTB300 after 5 days by MTT assay; assay type: functional; settings: MHOM/BR/00/LTB300, 120 h, read-out: ID50
How it was run: (§2)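 Epimastigotes (T. cruzi strains, BHI-Tryptose + 5% FBS, 28 °C) or L. braziliensis LTB300 promastigotes (axenic RPMI + 5% FBS, 28 °C) from exponential culture in 24-well plates; compounds from DMSO stock added for 5 days. Washed in PBS, 0.4 mg/mL MTT at 37 °C for 3 h, formazan dissolved in DMSO, OD595 read. Triplicate per concentration, six growth controls; 1.0–50.0 μM dose-response, ID50 = concentration reducing absorbance ratio to 50%; three independent experiments.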

Trypanosoma cruzi [7] = assay: Antitrypanosomal activity against Trypanosoma cruzi CL Brener epimastigotes assessed as parasitic cytotoxicity at 25 uM after 5 days by MTT assay; assay type: functional; how it was run: as §1
Trypanosoma cruzi [8] = assay: Antitrypanosomal activity against Trypanosoma cruzi Y epimastigotes after 5 days by MTT assay; assay type: functional; settings: 120 h, read-out: ID50; how it was run: as §2
Trypanosoma cruzi [9] = assay: Decrease of glucose uptake in Trypanosoma cruzi Y epimastigotes after 4 hrs relative to control; assay type: functional, organism-based
How it was run: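 Y-strain epimastigotes (80×10^6/mL) washed and resuspended in PBS with 1 mM glucose, exposed 4 h to 20 μM compound from DMSO. Parasite-free supernatant refluxed 1 h with Benedict's reagent; remaining glucose quantified at 700 nm against a calibration curve.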

Leishmania braziliensis [10] = assay: Inhibition of Mitochondrial dehydrogenase in Leishmania braziliensis MHOM/BR/00/LTB300 at 20 uM after 30 to 240 mins by MTT dye reduction assay in relative to control
Trypanosoma cruzi [11] = assay: Reduction of end products excretion levels in Trypanosoma cruzi Y epimastigotes after 2 days by [1H]NMR method; assay type: functional, organism-based
How it was run: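 Y-strain epimastigotes treated 2 days with 5 μM compound; culture centrifuged 1500 g, 10 min, 4 °C, parasite-free supernatant stored at −20 °C. Supernatant plus DMF internal standard and D2O run by 1H NMR with water suppression; metabolite peaks confirmed by spiking and standards, compared to untreated and parasite-free medium.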

Trypanosoma cruzi [12] = assay: Inhibition of Mitochondrial dehydrogenase in Trypanosoma cruzi Y epimastigotes at 20 uM after 30 to 240 mins by MTT dye reduction assay in relative to control
How it was run: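 Y-strain epimastigotes, 10^6 per well in 500 µL, 20 μM compound, 28 °C for 30–240 min with time-matched untreated controls. MTT (50 µL of 5 mg/mL) added for 4 h more, stopped with acidic isopropanol, A570 read; activity expressed as % of untreated parasites.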

Trypanosoma cruzi [13] = assay: Antitrypanosomal activity against Trypanosoma cruzi CL Brener epimastigotes after 5 days by MTT assay; assay type: functional; settings: 120 h, read-out: ID50; how it was run: as §2
Trypanosoma cruzi [14] = assay: Antitrypanosomal activity against Trypanosoma cruzi CL Brener trypomastigotes infected in Vero cells assessed as parasite lysis at 10 uM after 2 hrs relative to untreated control; assay type: functional
How it was run: (§3)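 Cell-culture trypomastigotes released from infected Vero cells (37 °C, 5% CO2, 5–7 days), collected by centrifugation and allowed 4 h at 37 °C to swim off. Supernatant parasites exposed to 10.0–50.0 μM for 2–26 h; lysis counted in a Neubauer chamber relative to untreated parasites; three independent experiments.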

Trypanosoma cruzi [15] = assay: Antitrypanosomal activity against Trypanosoma cruzi CL Brener trypomastigotes infected in Vero cells assessed as parasite lysis at 10 uM after 3 hrs relative to untreated control; assay type: functional; how it was run: as §3
Trypanosoma cruzi [16] = assay: Antitrypanosomal activity against Trypanosoma cruzi CL Brener trypomastigotes infected in Vero cells assessed as parasite lysis at 10 uM after 22 hrs relative to untreated control; assay type: functional; how it was run: as §3
Trypanosoma cruzi [17] = assay: Antitrypanosomal activity against Trypanosoma cruzi CL Brener trypomastigotes infected in Vero cells assessed as parasite lysis at 10 uM after 26 hrs relative to untreated control; assay type: functional; how it was run: as §3
Trypanosoma cruzi [18] = assay: Antitrypanosomal activity against Trypanosoma cruzi Colombiana after 5 days by MTT assay; settings: 120 h, read-out: ID50

Row | SMILES | Activity (J774) | Activity (Trypanosoma cruzi [1]) | Ratio [2] | Ratio [3] | IC50 (Trypanosoma cruzi [4]) | CC50 [5] | IC50 (Leishmania braziliensis [6]) | Activity (Trypanosoma cruzi [7]) | IC50 (Trypanosoma cruzi [8]) | also measured
1 | [O-][N+]1=c2cc(Cl)c(Cl)cc2=[N+]([O-])C12CCCC2 | 1.65% | 60.9% | 7.2 | 3.3 | 12 µM | 39 µM | 5.4 µM | 67.1% | 5.3 µM | 
2 | CC1(Cc2ccc(Cl)cc2)[N+]([O-])=c2ccccc2=[N+]1[O-] | 1.42% |  |  | 1.4 | 40 µM | 55 µM |  |  |  | 
3 | CC1(C)[N+]([O-])=c2cc(Cl)c(Cl)cc2=[N+]1[O-] | 0.87% | 94.4% | 9.9 | 6.9 | 14.5 µM | 100 µM | 10.1 µM | 88.3% | 9.9 µM | 
4 | Cc1ccc2c(c1)=[N+]([O-])C(C)(C)[N+]=2[O-] |  | 35.1% |  |  | 5.1 µM |  | 30.4 µM | 61.4% | 3.3 µM | Activity (Trypanosoma cruzi [9]): inactive; Activity (Leishmania braziliensis [10]): inactive; Activity (Trypanosoma cruzi [11]): Active; Activity (Trypanosoma cruzi [12]): inactive
5 | CC1(C)[N+]([O-])=c2ccc(/C=N/O)cc2=[N+]1[O-] |  | 21.7% | <1.5 | 6.2 |  | 77 µM | > 50 µM | 46.6% | 16.4 µM | IC50 (Trypanosoma cruzi [13]): > 40 µM
6 | O=C(Cn1ccnc1[N+](=O)[O-])NCc1ccccc1 [BENZNIDAZOLE] |  |  |  |  | 7.4 µM |  |  |  |  | Activity (Trypanosoma cruzi [12]): Active
7 | [O-][N+]1=c2ccc(Br)cc2=[N+]([O-])C12CCCC2 | 0.82% | 83.8% | 3.7 | 6.1 | 16.3 µM | 100 µM | 26.7 µM | 91.5% | 3.5 µM | Activity (Trypanosoma cruzi [9]): Active; Activity (Trypanosoma cruzi [14]): 0%; Activity (Trypanosoma cruzi [15]): 35%; Activity (Trypanosoma cruzi [16]): 16%; Activity (Leishmania braziliensis [10]): Active; Activity (Trypanosoma cruzi [11]): Active; Activity (Trypanosoma cruzi [12]): inactive; Activity (Trypanosoma cruzi [17]): 16%
8 | CC1(C)[N+]([O-])=c2ccc(/C=C/c3ccc4c(c3)OCO4)cc2=[N+]1[O-] | 1.37% |  |  | 18.7 | 3.1 µM | 58 µM |  |  |  | 
9 | COc1ccc2c(c1)=[N+]([O-])C1(CCCC1)[N+]=2[O-] | 0.89% | 17.3% | <2 | 4 | 25 µM | 100 µM | > 50 µM | 62.6% | 4.9 µM | 
10 | CC1(C)[N+]([O-])=c2ccc(/C=C/c3ccc(Cl)cc3)cc2=[N+]1[O-] | 1.48% |  |  | 6.4 | 8.1 µM | 52 µM |  |  |  | 
11 | Cc1c(Sc2ccccc2)[n+]([O-])c2cc(Cl)c(Cl)cc2[n+]1[O-] |  |  |  |  |  |  |  |  |  | Activity (Trypanosoma cruzi [12]): Active
12 | CC1(Cc2ccc([N+](=O)[O-])cc2)[N+]([O-])=c2ccccc2=[N+]1[O-] | 0.47% |  |  | 14.5 | 8.4 µM | 122 µM |  |  |  | 
13 | CC1(C)[N+]([O-])=c2ccc(Cl)cc2=[N+]1[O-] | 1.74% |  |  | 3.8 | 10.1 µM | 38 µM |  |  |  | 
14 | CC1(Cc2ccccc2)[N+]([O-])=c2ccccc2=[N+]1[O-] | 0.46% | 18.6% | 14.6 | <6 | > 50 µM | 302 µM | 20.7 µM | 47% |  | 
15 | CCCCCC1(C)[N+]([O-])=c2ccccc2=[N+]1[O-] | 0.01% | 77.1% | <4.7 | 43.1 | 5.4 µM | 233 µM | > 50 µM | 88.2% |  | 
16 | [O-][N+]1=c2ccc(/C=N/O)cc2=[N+]([O-])C12CCCC2 | 0.82% | 29% | 4.9 | 6.6 | 19.8 µM | 130 µM | 26.7 µM | 65.6% | 5.7 µM | 
17 | CCCCCCCCCCCCCCCCOP(=O)([O-])OCC[N+](C)(C)C [MILTEFOSINE] |  |  | 15.1 |  |  | 136 µM | 9 µM |  |  | Activity (Leishmania braziliensis [10]): Active
18 | [O-][N+]1=c2ccccc2=[N+]([O-])C12CCCC2 | 0.75% | 94.8% | >111.1 | >42.1 | 9.5 µM | > 400 µM | 3.6 µM | 83.7% | 6.4 µM | 
19 | CC1CS(=O)(=O)CCN1/N=C/c1ccc([N+](=O)[O-])o1 (centres undefined) [NIFURTIMOX] |  | 87% |  | 44.9 | 7.7 µM | 346 µM |  | 90% | 9.7 µM | IC50 (Trypanosoma cruzi [13]): 4.9 µM; IC50 (Trypanosoma cruzi [18]): 3.4 µM; Activity (Trypanosoma cruzi [9]): inactive; Activity (Trypanosoma cruzi [12]): inactive
20 | COc1ccc(CC2(C)[N+]([O-])=c3ccccc3=[N+]2[O-])cc1 | 0.32% | 30.8% | >11.4 | 8 |  | > 400 µM | 35 µM |  |  | ID50 (Trypanosoma cruzi [4]): > 50 µM
